Results taken from ChEMBL document CHEMBL4400513, “Aurone derivatives as promising antibacterial agents against resistant Gram-positive pathogens” (Eur J Med Chem, 2019).
≈ marks a conversion by molar mass, not a printed value. Calls of active or inactive are those of the source. No cut-off for these calls is given here.

Tests used:
Salmonella enterica = experiment: Antimicrobial activity against Salmonella enterica after 18 to 24 hrs in aerobic condition by two-fold serial dilutions method; format: functional
Summary of the method: (§1)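 Colonies grown overnight (~16 h) in Mueller-Hinton broth at 37 °C, 200 rpm, diluted 1/100 and grown to log phase (OD600 ~0.6), then diluted to ~10^5 bacteria/mL. Exposed to 0 to 500 µM in 1:2 series (0.2% DMSO final control), aerobic, 37 °C, 18–24 h. OD600 read; MIC = lowest concentration without visible growth; n = 3.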

Candida albicans = experiment: Fungicidal activity against Candida albicans; format: functional, organism-based
Summary of the method: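 C. albicans in RPMI buffered with 0.165 M MOPS (pH 7.0). Two-fold serial dilutions from 0 to 500 µM, 0.2% DMSO final. Plates incubated at 35 °C for 24 h; OD600 read, MIC taken as the lowest concentration with no visible growth. Fungicidal concentration defined by ≤1 colony after streaking 10 µL of no-growth wells on agar. n = 3.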

Blautia producta = experiment: Antimicrobial activity against Clostridium coccoides after 18 to 24 hrs in anaerobic condition by two-fold serial dilutions method; format: functional
Summary of the method: (§2)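 Precultures in BHI broth at 37 °C in an anaerobic cabinet, grown to log phase (OD600 ~0.6), then seeded at ~10^5 bacteria/mL. Two-fold dilutions from 0 to 500 µM, 0.2% DMSO final as control. Plates incubated anaerobically at 37 °C for 18–24 h, OD600 read; MIC = lowest concentration giving no visible growth; independent triplicate.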

Staphylococcus aureus = experiment: Bactericidal activity against methicillin-resistant Staphylococcus aureus in aerobic condition; format: functional, organism-based
Escherichia coli = experiment: Bactericidal activity against Escherichia coli in aerobic condition; format: functional, organism-based
Summary of the method: (§3)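 From the MIC plates, 10 µL from each well without growth was streaked onto agar suited to the organism and incubated under that organism's growth conditions. Colonies were then counted; MBC = lowest concentration allowing ≤1 colony, i.e. killing 99.9% of bacteria.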

BEAS-2B = experiment: Cytotoxicity against human BEAS2B cells assessed as reduction in cell viability after 48 hrs by Resazurin dye-based assay; details: for IC50: Homo sapiens, BEAS-2B; for Activity: human, beas-2b
Summary of the method: (§4)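 Normal human lung epithelial (BEAS-2B) and lung fibroblast (IMR-90) cells were grown in DMEM with 10% FCS. Cells were seeded at ~10^4/well, grown to confluence (48–72 h), then exposed to increasing concentrations for 48 h at 37 °C, 5% CO2, with 0.2% DMSO as control. Resazurin was added for 4 h and fluorescence read at 530/590 nm. Viability was normalized to DMSO wells and IC50 calculated.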

Acinetobacter baumannii = experiment: Bactericidal activity against Acinetobacter baumannii MRS in aerobic condition; format: functional, organism-based; summary of the method: as §3
Vibrio diabolicus = experiment: Bactericidal activity against Vibrio diabolicus in aerobic condition; format: functional, organism-based
Summary of the method: (§5)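 MH broth; log-phase bacteria (OD600 ~0.6) diluted to ~10^5 bacteria/mL and exposed to two-fold serial dilutions (0–500 µM; 0.2% DMSO final as vehicle control) at 37 °C, aerobic, 18–24 h. MIC is the lowest concentration preventing visible growth (OD600). MBC is found by streaking 10 µL from no-growth wells onto agar; the MBC is the concentration where ≤1 colony grew. n = 3.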

Clostridium perfringens [1] = experiment: Antimicrobial activity against Clostridium perfringens after 24 to 72 hrs in anaerobic condition by two-fold serial dilutions method; format: functional
Summary of the method: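 C. perfringens grown in BHI at 37 °C anaerobically and brought to log phase (OD600 ~0.6). About 10^5 bacteria/mL with two-fold serial dilutions 0–500 µM, DMSO 0.2% final as control. Incubated 24 h at 37 °C in anaerobic cabinet; OD600 read; MIC = lowest concentration with no visible growth. Independent triplicate.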

Shigella flexneri = experiment: Antimicrobial activity against Shigella flexneri after 18 to 24 hrs in aerobic condition by two-fold serial dilutions method; format: functional; summary of the method: as §1
Fusarium oxysporum [2] = experiment: Antifungal activity against Fusarium oxysporum after 2 to 5 days by two-fold serial dilutions method; format: functional
Summary of the method: (§6)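 Broth two-fold serial dilution MIC, 0 to 500 µM (1:2 steps), from 200 mM DMSO stocks; 0.2% DMSO final as vehicle control. Inoculum about 10^5 cells/mL. Strains maintained on potato dextrose agar and in RPMI medium. Plates held at room temperature for 2 to 5 days, OD600 read; MIC = lowest concentration preventing visible growth; independent triplicate.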

IMR-90 = experiment: Cytotoxicity against human IMR90 cells assessed as reduction in cell viability after 48 hrs by Resazurin dye-based assay; details: for IC50: Homo sapiens, IMR-90, 48 h; for Activity: human, imr-90, 48 h; summary of the method: as §4
Pseudomonas aeruginosa = experiment: Bactericidal activity against Pseudomonas aeruginosa in aerobic condition; format: functional, organism-based; summary of the method: as §5
Fusarium verticillioides [3] = experiment: Antifungal activity against Fusarium verticillioides after 2 to 5 days by two-fold serial dilutions method; format: functional; summary of the method: as §6
Clostridium perfringens [4] = experiment: Bactericidal activity against Clostridium perfringens in anaerobic condition; format: functional, organism-based
Arthrobacter gandavensis [5] = experiment: Bactericidal activity against Arthrobacter gandavensis in aerobic condition; format: functional, organism-based; summary of the method: as §3
Citrobacter rodentium = experiment: Antimicrobial activity against Citrobacter rodentium after 18 to 24 hrs in aerobic condition by two-fold serial dilutions method; format: functional; summary of the method: as §1
Arthrobacter gandavensis [6] = experiment: Antimicrobial activity against Arthrobacter gandavensis after 18 to 24 hrs in aerobic condition by two-fold serial dilutions method; format: functional; summary of the method: as §1
Aspergillus ochraceus = experiment: Fungicidal activity against Aspergillus ochraceus; format: functional, organism-based
Summary of the method: (§7)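 Filamentous fungi grown on potato dextrose agar and tested in RPMI medium with two-fold serial dilutions (0–500 µM, 0.2% DMSO final). Plates held at room temperature for 2 to 5 days, then OD600 read; MIC taken as the lowest concentration with no visible growth. The fungicidal endpoint is ≤1 colony after streaking 10 µL of no-growth wells on agar. n = 3.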

Bacillus subtilis = experiment: Antimicrobial activity against Bacillus subtilis after 18 to 24 hrs in aerobic condition by two-fold serial dilutions method; format: functional; summary of the method: as §1
[7] = test system: Streptococcus thermophilus; experiment: Antimicrobial activity against Streptococcus thermophilus after 18 to 24 hrs in anaerobic condition by two-fold serial dilutions method; format: functional; summary of the method: as §2
Klebsiella variicola = experiment: Bactericidal activity against Klebsiella variicola in aerobic condition; format: functional, organism-based; summary of the method: as §3
Fusarium verticillioides [8] = experiment: Fungicidal activity against Fusarium verticillioides; format: functional, organism-based; summary of the method: as §7
Clostridium botulinum = experiment: Bactericidal activity against Clostridium botulinum in anaerobic condition; format: functional, organism-based
Fusarium graminearum = experiment: Antifungal activity against Fusarium graminearum after 2 to 5 days by two-fold serial dilutions method; format: functional
Summary of the method: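 F. graminearum grown on potato dextrose agar and in RPMI medium. Broth microdilution by NCCLS, two-fold serial dilution 0–500 µM, DMSO 0.2% final as vehicle control. Plates kept at room temperature 2 to 5 days, OD600 read; MIC taken as lowest concentration with no visible growth. Independent triplicate.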

Aspergillus flavus [9] = experiment: Antifungal activity against Aspergillus flavus after 2 to 5 days by two-fold serial dilutions method; format: functional; summary of the method: as §6
Fusarium oxysporum [10] = experiment: Fungicidal activity against Fusarium oxysporum; format: functional, organism-based; summary of the method: as §7
Aspergillus flavus [11] = experiment: Fungicidal activity against Aspergillus flavus; format: functional, organism-based; summary of the method: as §7
Cutibacterium acnes = experiment: Bactericidal activity against Propionibacterium acnes in aerobic condition; format: functional, organism-based; summary of the method: as §3

O=C1/C(=C/c2ccccc2)Oc2cc(O)cc(O)c21
MIC (Salmonella enterica): > 500 µM
Activity (Candida albicans): Active
MIC (Blautia producta): 500 µM (≈ 127 µg/mL)
Activity (Staphylococcus aureus): Active
Activity (Escherichia coli): Active
IC50 (BEAS-2B): 280 µM
Activity (BEAS-2B): Dose-dependent effect
Activity (Acinetobacter baumannii): Active
Activity (Vibrio diabolicus): Active
MIC (Clostridium perfringens [1]): 7.8 µM (≈ 1.98 µg/mL)
MIC (Shigella flexneri): > 500 µM
MIC (Fusarium oxysporum [2]): > 500 µM
IC50 (IMR-90): 250 µM
Activity (IMR-90): Dose-dependent effect
Activity (Pseudomonas aeruginosa): Active
MIC (Fusarium verticillioides [3]): > 500 µM
Activity (Clostridium perfringens [4]): Active
Activity (Arthrobacter gandavensis [5]): Active
MIC (Citrobacter rodentium): > 500 µM
MIC (Arthrobacter gandavensis [6]): 31.2 µM (≈ 7.95 µg/mL)
Activity (Aspergillus ochraceus): Active
MIC (Bacillus subtilis): 62.5 to 125 µM (≈ 15.9 to 31.8 µg/mL)
MIC [7]: 31.2 µM (≈ 7.95 µg/mL)
Activity (Klebsiella variicola): Active
Activity (Fusarium verticillioides [8]): Active
Activity (Clostridium botulinum): Active
MIC (Fusarium graminearum): 31.2 µM (≈ 7.95 µg/mL)
MIC (Aspergillus flavus [9]): > 500 µM
Activity (Fusarium oxysporum [10]): Active
Activity (Aspergillus flavus [11]): Active
Activity (Cutibacterium acnes): Active

COc1cc(/C=C2\Oc3cc(O)cc(O)c3C2=O)ccc1OCc1ccccc1
MIC (Salmonella enterica): > 500 µM
Activity (Candida albicans): Active
MIC (Blautia producta): 250 µM (≈ 97.6 µg/mL)
Activity (Staphylococcus aureus): Active
Activity (Escherichia coli): Active
IC50 (BEAS-2B): 190 µM
Activity (BEAS-2B): Dose-dependent effect
Activity (Acinetobacter baumannii): Active
Activity (Vibrio diabolicus): Active
MIC (Clostridium perfringens [1]): 31.2 to 62.5 µM (≈ 12.2 to 24.4 µg/mL)
MIC (Shigella flexneri): > 500 µM
MIC (Fusarium oxysporum [2]): > 500 µM
IC50 (IMR-90): 340 µM
Activity (IMR-90): Dose-dependent effect
Activity (Pseudomonas aeruginosa): Active
MIC (Fusarium verticillioides [3]): > 500 µM
Activity (Clostridium perfringens [4]): Active
Activity (Arthrobacter gandavensis [5]): Active
MIC (Citrobacter rodentium): > 500 µM
MIC (Arthrobacter gandavensis [6]): 31.2 µM (≈ 12.2 µg/mL)
Activity (Aspergillus ochraceus): Active
MIC (Bacillus subtilis): 7.8 µM (≈ 3.05 µg/mL)
MIC [7]: 125 µM (≈ 48.8 µg/mL)
Activity (Klebsiella variicola): Active
Activity (Fusarium verticillioides [8]): Active
Activity (Clostridium botulinum): Active
MIC (Fusarium graminearum): 500 µM (≈ 195 µg/mL)
MIC (Aspergillus flavus [9]): > 500 µM
Activity (Fusarium oxysporum [10]): Active
Activity (Aspergillus flavus [11]): Active
Activity (Cutibacterium acnes): Active

O=C1/C(=C/c2ccc(F)cc2)Oc2cc(O)cc(O)c21
MIC (Salmonella enterica): > 500 µM
Activity (Candida albicans): Active
MIC (Blautia producta): > 500 µM
Activity (Staphylococcus aureus): Active
Activity (Escherichia coli): Active
IC50 (BEAS-2B): 590 µM
Activity (BEAS-2B): Dose-dependent effect
Activity (Acinetobacter baumannii): Active
Activity (Vibrio diabolicus): Active
MIC (Clostridium perfringens [1]): 31.2 to 62.5 µM (≈ 8.51 to 17 µg/mL)
MIC (Shigella flexneri): > 500 µM
MIC (Fusarium oxysporum [2]): > 500 µM
IC50 (IMR-90): 620 µM
Activity (IMR-90): Dose-dependent effect
Activity (Pseudomonas aeruginosa): Active
MIC (Fusarium verticillioides [3]): > 500 µM
Activity (Clostridium perfringens [4]): Active
Activity (Arthrobacter gandavensis [5]): Active
MIC (Citrobacter rodentium): > 500 µM
MIC (Arthrobacter gandavensis [6]): 15.6 µM (≈ 4.25 µg/mL)
Activity (Aspergillus ochraceus): Active
MIC (Bacillus subtilis): 62.5 µM (≈ 17 µg/mL)
MIC [7]: 31.2 µM (≈ 8.51 µg/mL)
Activity (Klebsiella variicola): Active
Activity (Fusarium verticillioides [8]): Active
Activity (Clostridium botulinum): Active
MIC (Fusarium graminearum): > 500 µM
MIC (Aspergillus flavus [9]): > 500 µM
Activity (Fusarium oxysporum [10]): Active
Activity (Aspergillus flavus [11]): Active
Activity (Cutibacterium acnes): Active
